ARFGAP1 inh: inhibitors of rat ARFGAP1 GAP activity, primary screen, biochemical, fluorescence polarization, GDP tracer. inhibition, % at 16.5 µM. AID 651572, 2012. Arfgap1-stimulated ARF1 GTP hydrolysis, GDP FP detection. 0.26% of 360,000 active;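 active means inhibition above a per-plate limit, mean inhibition of low control wells plus 3 SD, cut at about 25% in these data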;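 further: 0% = DMSO wells with enzyme and 100% = wells lacking Arfgap1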
Target sequence (Q62848 1-136 limits assumed): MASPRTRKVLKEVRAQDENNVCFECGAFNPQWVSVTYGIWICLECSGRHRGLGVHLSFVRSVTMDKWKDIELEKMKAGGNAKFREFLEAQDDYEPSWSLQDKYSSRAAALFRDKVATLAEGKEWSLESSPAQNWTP
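Material – truncated rat Arfgap1 GAP domain · Buffer or medium – HEPES-based buffer, pH 7.5 · Reagent – human ARF1(Δ1-17)-GTP substrate · Dosing – 16.5 µM single point, 1.26% DMSO · Schedule – GTP hydrolysis reaction 2 h at 25 °C · Technique – GDP detection by fluorescence polarization · Benchmarks – No-Arfgap1 wells (100%) versus DMSO full-reaction wells (0%) · Repeats – single replicate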
EBNA-1 inhibitor: EBNA-1 DNA-binding inhibitors, primary screen, biochemical, fluorescence polarization; inhibition, % at 14.8 µM; 0.34% of 300,000 active; AID 1950, 2009; in the data active means inhibition above about 28%
ZTA counter: blocks Epstein-Barr virus ZTA, an EBNA-1 counter-screen; P03206; ZTA-DNA binding, fluorescence polarization; inhibition, % at 11 µM; 0.15% of 320,000 active; in the data active means inhibition above about 33%
Target sequence (P03206 whole entry, looked up): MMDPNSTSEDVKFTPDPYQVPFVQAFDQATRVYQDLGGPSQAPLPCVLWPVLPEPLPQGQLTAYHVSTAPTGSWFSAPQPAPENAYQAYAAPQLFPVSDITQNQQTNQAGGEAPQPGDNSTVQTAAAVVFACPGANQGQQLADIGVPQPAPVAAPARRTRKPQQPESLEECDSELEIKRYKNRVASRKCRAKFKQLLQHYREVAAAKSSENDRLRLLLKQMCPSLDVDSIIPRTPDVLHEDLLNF
ASAP1 inh: inhibitors of human ASAP1 ArfGAP activity, primary screen, biochemical, fluorescence polarization | inhibition, % at 16.5 µM | ASAP1-stimulated ARF1 GTP hydrolysis, GDP FP detection | 0.19% of 360,000 active | Arf-GAP with SH3 domain, ANK repeat and PH domain-containing protein 1 (Homo sapiens), …; in the data active means inhibition above about 25%;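 further: 0% = vehicle with enzyme and substrate and 100% = no enzyme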
ASAP1 GAP conf: ASAP1 GAP activity inhibitors, confirmation, biochemical, fluorescence polarization, human, triplicate. inhibition, % at 16.5 µM. shares compounds with ASAP1 inh. AID 624431, 2012. 37% of 620 active. ASAP1-stimulated Arf1 GTPase, GDP fluorescence polarization;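 active means mean inhibition over triplicates exceeds the hit threshold derived for the earlier primary screening run, cut at about 25% in these data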
Numbers without * were called inactive; . = no result shown. Hits are enriched below; roughly 0.75% of the tested compounds scored in any of these assays.

SMILES	ARFGAP1 inh	EBNA-1 inhibitor	ZTA counter	ASAP1 inh	ASAP1 GAP conf
CN(C(=O)COc1ccc2ccc(=O)oc2c1)C1CCS(=O)(=O)C1 (configuration not stated)	5	11	-2	28*	6
C[C@H](O)[C@@H]1C(=O)N2CCc3c([nH]c4ccccc34)[C@@H]2C[C@@H]1N(C)C(=O)Nc1ccc(Br)cc1	6	.	.	5	.
COc1ccc(C(=O)NC(=S)Nc2ccc3oc(=O)ccc3c2)cc1	14	4	5	59*	78*
CC1CN(S(=O)(=O)c2ccc(NC(=O)c3cc(-c4ccccc4O)n[nH]3)cc2)CC(C)O1 (configuration not stated)	0	-3	11	26*	21
CC(C)S(=O)(=O)N[C@@H]1c2cc3c(cc2[C@H](c2ccccc2)[C@H]1C)OCO3	10	.	.	9	.
COc1ccc(C(=O)Nc2nc3cc4c(cc3s2)OCO4)c(OC)c1	8	5	1	31*	41*
CC1(C)Cc2nc3sc4c(=O)n(CC(=O)NCc5ccco5)cnc4c3cc2CO1	0	1	5	25*	8
N#CC1=C(c2ccc(-c3ccccc3)cc2)COC1=O	4	4	6	29*	41*
COC(=O)C1=C(C)N(C)C(=NCc2cc(OC)c(OC)c(OC)c2)NC1c1cccc(Cl)c1 (configuration not stated)	1	.	.	-2	.
Cc1ccccc1NC(=O)c1cccc(N2C(=O)C3C4CC(C(Br)C4Br)C3C2=O)c1 (configuration not stated)	8	.	.	28*	6
COc1cccc(C(O)c2nc(-c3cc4ccccc4o3)cs2)c1 (configuration not stated)	12	.	.	15	.
COc1cccc(-c2cnc3c(NC=O)cc(-c4ccc(N5CCN(C)CC5)cc4)cn23)c1	18	.	.	36*	76*
COc1cc(C#Cc2c(-c3cncn3C)n(C)c3ccc(Br)cc23)cc(OC)c1	15	.	.	14	.
COC(=O)C1=C(C)N(Cc2ccc(C(F)(F)F)cc2)C(=NCC2CC2)NC1c1cccc(Cl)c1 (configuration not stated)	-7	.	.	-9	.
CCN1CCN(c2cc(C)c3cc(NC(=O)c4cccnc4Cl)ccc3n2)CC1	7	-9	7	3	.
COc1ccc(-n2c(SCC(=O)Nc3ccc(NC(C)=O)cc3)nc3ccccc3c2=O)cc1	10	3	7	27*	4
O=C(Cc1ccccc1)O/N=C1\CCCc2ccccc21	-4	-6	-5	26*	8
COc1ccc(NC(=O)c2cc(-c3cc(Cl)ccc3C)n[nH]2)cc1OC	15	.	.	16	.
CNC[C@H]1OCc2cnnn2CCCC(=O)N([C@@H](C)CO)C[C@@H]1C	-1	.	.	0	.
CC1CCN(CC(=O)Nc2nc(-c3ccccc3)cs2)CC1	-7	-5	-1	-3	.
O=S(=O)(Nc1nc2ccccc2nc1-[n+]1cccc(N=C([O-])c2ccccc2Cl)c1)c1ccccc1	.	-8	2	.	.
COc1cc(-c2cc(NC=O)c3ncc(-c4ccc(C(C)=O)cc4)n3c2)cc(OC)c1OC	12	.	.	13	.
O=C(NCc1ccco1)C12CN(Cc3ccccc3)CC1C(c1cccc([N+](=O)[O-])c1)=NO2 (configuration not stated)	0	-2	-4	25*	8
O=C(N=Nc1c(O)[nH]c2c(Cl)cc(Cl)cc12)c1ccccc1O	-11	.	.	1	.
CCOC(=O)c1[nH]c2ccc(OC)cc2c1NC(=O)c1ccc2c(c1)OCO2	0	-20	4	-1	.
SMILES	ARFGAP1 inh	EBNA-1 inhibitor	ZTA counter	ASAP1 inh	ASAP1 GAP conf
COC(=O)[C@]12C[C@H](CC(=O)NCCC(C)C)C(=O)N(Cc3ccccc3)C1=C[C@H](C(C)(C)C)O[C@@H]2C	2	.	.	-10	.
COc1ccc(-c2ccc3c(n2)CCCN3S(=O)(=O)c2ccccc2)cc1	-6	.	.	-6	.
COc1cccc(C(C(=O)NC2CCCCC2)N(Cc2ccco2)C(=O)c2ccccn2)c1 (configuration not stated)	2	8	-15	8	.
CC(/C=C/c1ccccc1)=N\NC(=O)CNC(=O)c1ccccc1Cl	1	5	-10	25*	5
CCC(=O)c1ccc(OC(=O)C2CCN(C3=NS(=O)(=O)c4ccccc43)CC2)cc1	-3	.	-6	27*	9
CCc1cc(=O)oc2cc(OC(C)C(=O)O)c(Cl)cc12 (configuration not stated)	2	0	12	27*	-6
